INS promoter act – TRM-6 insulin promoter activation | TRM-6 cells, insulin promoter eGFP reporter, imaging; plate-scaled: unstimulated 0, stimulated control 100 | activation, % at 2 µM | 130,000 compounds, 0.81% hits | AID 1296;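 active = activation at 2 µM above a set limit, confirmed on inspection of the cell images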;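 note: share of cells whose green reporter signal exceeds an intensity cutoff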
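material = TRM-6 human fetal islet cells, insulin promoter–eGFP reporter | input = 1,000 TRM-6 cells seeded per well | benchmarks = stimulated versus unstimulated wells as plate controls | measured by = automated fluorescence imaging of paraformaldehyde-fixed, Hoechst-counterstained cells, green channel | schedule = compound exposure 48 h, 37 °C | reagent = tamoxifen at 0.75 µM added at seeding for reporter induction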
Large screens that a line does not name were inactive; [ ] = dose if it differs, or a comment. This excerpt belongs to a sample that is enriched for hits.

CSC1=NC2C(N1)N(C)C(=O)N2C (stereo not given)	none
Cc1noc(NS(=O)(=O)c2ccc(NC(=O)Nc3ccc(Cl)c(Cl)c3)cc2)c1C	none
Cc1ccc(-c2cc(C(=O)NCC3CCCO3)no2)cc1 (stereo not given)	none
COc1cc(C(=O)N/N=C2\CCS(=O)(=O)c3ccc(F)cc32)cc(OC)c1OC	none
Cc1cccc(NC(=S)N(CCN(C)C)C(C)c2ccccn2)c1 (stereo not given)	none
O=c1cc(NCCc2ccccc2)c2ccccc2o1	none
CSc1ccccc1C(=O)OCC(=O)NC1CCS(=O)(=O)C1 (stereo not given)	none
COc1ccc2oc3ccc(OC)cc3c(=O)c2c1	INS promoter act 145
CCN(CC)C1=CC2=CC(=C(C#N)C#N)CCC2CC1 (stereo not given)	INS promoter act 525
Cc1cc(C)n(-c2cc(N3CCN(S(=O)(=O)c4ccc(Cl)cc4)CC3)ccc2[N+](=O)[O-])n1	none
O=C(CSc1nnc(-c2ccco2)n1Cc1ccccc1)c1ccc(F)cc1	none
O=C(Nc1cccc2ccccc12)c1cn(-c2ccccc2)nc1-c1cccs1	none
CC(C(=O)N1c2ccc(F)cc2CCC1C)N1C(=O)c2ccccc2C1=O (stereo not given)	none
C=CCn1c(CCNC(=O)c2cccs2)nnc1SCC(=O)Nc1cccc(C(C)=O)c1	none
O=C(NCCCCNC(=O)c1ccc(Br)s1)c1ccc(Br)s1	none
CCOc1cc(CNCCCN2CCOCC2)cc(Br)c1OCc1ccccc1Cl	none
CCc1nc2ccccc2c2nc3ccccc3n12	none
COc1ccc(CN2C(=O)c3ccccc3C(/C=N\OCc3ccc(C)cc3)C2=O)cc1 (stereo not given)	none
COc1ccc(-c2nc3cc(NC(=O)c4ccc5c(c4)OCO5)ccc3o2)cc1	none
Cn1c(SCC(=O)NNC(=O)Cc2ccccc2)nnc1-c1ccccc1	none
N#C/C(=C\c1cc([N+](=O)[O-])c(N2CCOCC2)cc1N1CCOCC1)c1nc2ccccc2[nH]1	none
COc1ccc2[nH]c(C(O)(Cc3cccnc3)Cc3cccnc3)cc2c1	none
CCOc1ccc2nc(NCCCNS(=O)(=O)c3ccccc3)c(C#N)cc2c1	none
O=C(C1CCCCC1)N(Cc1ccccc1)c1ccccn1	none
COc1ccc(OC)c(NC(=O)CCNS(=O)(=O)c2ccc3c(c2)oc(=O)n3C)c1	none
O=C(Oc1ccc(NC2=NS(=O)(=O)c3ccccc32)cc1)c1cccnc1	none
O=[N+]([O-])c1ccc(CN2CCN(c3ccc4ccccc4n3)CC2)cc1	none
Cc1cc(N2C(=O)CC(C(C)c3ccccc3)C2=O)no1 (stereo not given)	none
Cc1ccc(NCC(O)C(O)C(O)CO)cc1C (stereo not given)	INS promoter act 427
C=C(C)C1CC=C(C)/C(=N\NC(=S)Nc2ccc(C)cc2)C1 (stereo not given)	none
Cc1ccc(OCCn2c(=S)[nH]c3c(N)ncnc32)cc1	none
CCC(=O)N(Cc1ccco1)c1nc(-c2ccccc2)cs1	INS promoter act 136
CN(C)CCNc1ncnc2ccccc12	none
CCSc1ccccc1C(=O)NCc1ccco1	none
Cn1c(N)c(C(=O)COC(=O)CSc2ccc(Cl)cc2)c(=O)n(C)c1=O	none
C=CCNc1nc(S(=O)Cc2ccc(C)cc2)nc2c1CCCC2 (stereo not given)	none
CN(C)c1ccc(/C=C/c2cc[n+](C)cc2)cc1	INS promoter act 174
CSc1nn2c(C)c(C)c(C)nc2c1C#N	INS promoter act 322
CCOc1ccc(N2C(=O)CC(SCC(=O)O)C2=O)cc1 (stereo not given)	none
Cc1snc(S(=O)(=O)/C(C#N)=N/Nc2ccc(C(F)(F)F)cc2)c1C#N	none
CCOC(=O)N1CCN(C(=O)CSc2ncccn2)CC1	INS promoter act 186
CCOC(=O)C(Oc1ccc2c(-c3ccccc3)cc(=O)oc2c1)c1ccccc1 (stereo not given)	none
Cc1ccc(C)c(-n2nnnc2SCC(=O)NCCC2=CCCCC2)c1	INS promoter act 708
O=S1(=O)CC(O)C(N2CCCCC2)C1 (stereo not given)	none
CCN(CC(=O)NCCc1ccccc1)S(=O)(=O)c1ccc(Br)cc1	none
O=C1S/C(=C/c2ccc(N3CCOCC3)o2)C(=O)N1Cc1c(F)cccc1Cl	INS promoter act 178
COc1ccccc1OCCSc1nnc(C)n1-c1ccccc1	INS promoter act 83
CC(C)CC(=O)Nc1ccccc1-c1nnn(CC(=O)N2CCc3ccccc3C2)n1	none
CCOc1ccc(C(=O)N(Cc2ccc(OC)cc2)Cc2cc3cc(OC)ccc3[nH]c2=O)cc1	none
O=C(Nc1ccccn1)c1ccc(S(=O)(=O)c2ccc(Cl)cc2)cc1	none
O=C(c1cncc(Br)c1)N1CCc2ccccc2C1	none
Cc1ccc(C(=O)CCC(=O)Nc2cccc(C(F)(F)F)c2)cc1	none
COC(=O)CCC(=O)Nc1cccc(Cl)c1	none
COc1cccc(C2CC(c3cccc(Br)c3)n3nc(N)nc3N2)c1 (stereo not given)	none
Cn1c(COc2ccccc2)nnc1SCc1nc2ccccc2[nH]1	none
CN(C)c1nc(Nc2ccccc2)nc(Oc2ccc(=O)[nH]n2)n1	none
O=C(Nc1nccc(-c2cccs2)n1)c1ccccc1Cl	none
COc1ccccc1NC(=O)CSc1nnc(-c2ccco2)n1Cc1ccco1	none
COC(=O)c1cc(OC)c(OC)cc1NC(=O)c1ccc(OC)c(OC)c1	none
O=C(c1ccc(-n2cnnn2)cc1)N1CCCCC1	none
Cc1ccc(CNC(=O)Cn2c(=O)oc3ccccc32)o1	none
CCC1=Nc2cc(C(=O)NCCCOC(C)C)ccc2Sc2ccccc21	INS promoter act 110
COc1ccc(CCNC(=O)CSc2ncn[nH]2)cc1	none
Cc1cc(C)c(OCC(=O)Nc2nnn(C)n2)c(Br)c1	INS promoter act 76.6
COc1ccc(S(=O)(=O)N2CCOCC2)cc1NC(=O)Cc1ccc(Cl)c(Cl)c1	none
Cc1c(Cl)cccc1-n1nnnc1-c1cccs1	none
O=C(CCCC(=O)NCC1CCCO1)NCC1CCCO1 (stereo not given)	INS promoter act 256
CCC(=O)N1CCc2cc(S(=O)(=O)NCCCOC)ccc21	none
CN(C)S(=O)(=O)c1ccc(C(=O)NNC(=O)C2COc3ccccc3O2)cc1 (stereo not given)	none
CCC(Sc1nncn1C)C(=O)Nc1ccccc1OC (stereo not given)	none
Cc1nn(C)c(C)c1/C=N/N=C1\CCC2C3CCc4cc(O)ccc4C3CCC12C (stereo not given)	INS promoter act 91
COC(=O)C(C(=O)N1CCN(C)CC1)C1CCCCCC1 (stereo not given)	INS promoter act 431
COCCn1nnnc1SCC(=O)Nc1ccc2c(c1)OCO2	none
COc1ccc(OCC(=O)N/N=C(/C)Cc2ccccc2)cc1	none
Cc1[nH]c2ccc(-c3n[nH]c(=S)n3-c3ccccc3)cc2c1C	none
CCc1ccc(OCC(=O)NC(NC(=S)Nc2ccc(Cl)cc2)C(Cl)(Cl)Cl)cc1 (stereo not given)	none
NC(=O)C1CCN(C2CC(=O)N(c3ccc(F)c(Cl)c3)C2=O)CC1 (stereo not given)	INS promoter act 86
COc1cccc(-n2c(SCC(N)=O)nc3c([nH]c4ccccc43)c2=O)c1	INS promoter act 252
CC(=O)n1c(Cl)c(NC(=O)CCl)c2ccccc21	none
O=C(Nc1cccc2cccnc12)c1ccc2c(c1)OCCO2	none
Cc1ccccc1CSCC(Nc1ccc(C(=O)O)cc1[N+](=O)[O-])C(=O)O (stereo not given)	none
O=C(NC(=O)c1ccncc1)NC(c1ccccc1)c1ccccc1	none
CCOC(=O)CNC(=S)N(Cc1ccccc1)Cc1cccnc1	none

High-throughput results deposited in PubChem by Columbia University Molecular Screening Center.
